# Assay results as given in the EternaBench riboswitch data.
# Test system: MS2 coat protein
# Experiment: apparent Kd, MS2 coat protein; higher = weaker binding; RNA-MaP array; FMN 200 µM where present
# Summary of the method: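 The titrant was SNAP-549-labelled MS2 coat protein, run from 0.7 or 1.5 nM in doubling steps to 3 µM. It was applied to designs transcribed by stalled E. coli RNA polymerase on Illumina sequencing-chip clusters, without ligand first and then with constant ligand, in 100 mM Tris-HCl pH 7.5, 80 mM KCl, 4 mM MgCl2, BSA, DTT, yeast tRNA and Tween-20. The apparent Kd is the median of filtered per-cluster binding-curve fits, with green signal normalised to red-channel RNA signal and control-cluster median Fmax.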
# [1] = designed as: OFF switch for flavin mononucleotide, no ligand
# [2] = ligand present: flavin mononucleotide, designed as: OFF switch for flavin mononucleotide
# [3] = designed as: ON switch for flavin mononucleotide, no ligand
# [4] = ligand present: flavin mononucleotide, designed as: ON switch for flavin mononucleotide
Sequence,apparent Kd [1],apparent Kd [2],apparent Kd [3],apparent Kd [4]
CCAUUUCAGUAAGGAUAUAUAAACAUGACGAUACAUGAGGAUCACCCAUGUGUAGAAGGUACUAAUACAUAUAAUGCAAUGCUC,0.0204 µM,0.0172 µM,–,–
CCCAUCGCAUGAGGAUAUGGUCAGCUUUGCUGACCAGAAGGCAUGUCAAUAGACAUGAGGAUCACCCAUGUAGUUAAGAUGGGA,–,–,0.675 µM,0.0492 µM
CCCGCGAUGUCAGGAUAUAGUCGGAGGUGCAGACUAGAAGGGACAUGAGGAUCACCCAUGUGCGUGAAAAUUUAAAACCUAAAU,0.0393 µM,0.119 µM,–,–
CCCGCGAUGUCAGGAUAUAGUCGGAGGUGCAGACUAGAAGGGACAUGAGGAUCACCCAUGUGCGUGAAAAUUUGAAACCCAGGU,0.0465 µM,0.164 µM,–,–
CCCUACGUUUCGUAGCAGUGUCAUCGAGAAGGCCCUGACAUGAGGAUCACCCAUGUUGUUACAUGGGAGGAUAUCGAUGAUGGG,–,–,0.023 µM,0.0061 µM
CCCUCAACAUGAGGAUCACCCAUGUAGGAUAUCGCUAUUGUAAUCAUGAAACAUGAUUACAAUAGCGAGAAGGACAUAUGCAAA,0.0253 µM,0.126 µM,–,–
CCCUCACAUGAGGAUCACCCAUGUUAGGAUAUCUACCAGGAGCUAUGAUUAGCCCAACGGAGAAGGAACGUGCA,0.0179 µM,0.0174 µM,–,–
CCGAAUAAGCAGGAUAUCGAAUCGGAAACGAUUCGAGAAGGGUUAACAUGAGGAUCACCCAUGUUCCUUAACGG,0.0203 µM,0.0222 µM,–,–
CCGACGAAAGUCGAACGAUGUAGCAGAAGGACAUGAGGAUCACCCAUGUCAGCUGUAACAGCCAUGUAGGAUAUGCUACAUCGC,0.00416 µM,0.00551 µM,–,–
CCGACGCAAGCAGGAUAUCUACUGGCGAUGGUACAUGAGGAUCACCCAUGUAGAGAAGGGCUAAGUGGAAGGAUGAUUUAAAAG,0.113 µM,0.097 µM,–,–
CCGAGAUGUGCAGGAUAUCAGGAUACGGUCCGCUGAGAAGGGCACAUGAGGAUCACCCAUGUGUGCGCAUAGGUGAAAGGCUUU,0.285 µM,0.154 µM,–,–
CCGAUAAUGUAGGAUAUCGUAUCGGAAACGAUACGAGAAGGGCAAACAUGAGGAUCACCCAUGUUCCUUAACGG,0.0174 µM,0.0185 µM,–,–
CCGAUGUUAGGAUAUACUGCCCGUGGGAUAAACGCCGGGUAGUAGAAGGAACAUGAGGAUCACCCAUGUGACAC,0.0396 µM,0.22 µM,–,–
CCGCAUGCUGUCAGGAUAUCGUAGAUAAUAAUAUGCGAGAAGGGACAUGAGGAUCACCCAUGUAAGAGGCGGCC,0.0289 µM,0.0377 µM,–,–
CCGCUGUGAGGAUAUUAGUAGUAGUCAGAAUAGACUAUUACUGAGAAGGCACAUGAGGAUCACCCAUGUUGCGG,0.0308 µM,0.039 µM,–,–
CCGGAAAUACAGGAUAUAGGAGUAAAUAUACUCCUAGAAGGGUAUACAUGAGGAUCACCCAUGUGUCCUACCGG,0.0266 µM,0.0273 µM,–,–
CCGGAAGUACAGGAUAUCGUAACGGAAACGUUACGAGAAGGGUAUACAUGAGGAUCACCCAUGUGUCCUACCGG,0.0283 µM,0.0266 µM,–,–
CCGGCUAAAGGAUAUGUGUGUAGCAACAUGAGGAUCACCCAUGUGAUGUCCUAGGUUAGCACAGAAGGUUACUAUU,0.0356 µM,0.0341 µM,–,–
CCGGGCAUCGGCCCAUCUAGGCGAAGAAGGGACACGGCCAAGAUCUCACAUGAGGAUCACCCAUGUCAGGAUAUUUGGUUGGAU,0.00656 µM,0.0103 µM,–,–
CCGGUUGGCGCAGGAUAUACAUGAGGAUCACCCAUGUUCAUCAGGAUCACCGAUGAGUUUUUGUUGUAGAAGGGUGGCCCGGCC,0.0352 µM,0.0372 µM,–,–
CCGGUUGGCGCAGGAUAUACAUGAGGAUCACCCAUGUUGAUGAGGAUCACCCAUCAGUUUUUGUUGUAGAAGGGUGGCCCGGCC,0.0231 µM,0.0193 µM,–,–
CCGGUUUAUGGAGGAUAUGGAGCCUUAUUGGCUCCAGAAGGCUAAUAACAUGAGGAUCACCCAUGUCGGCGGUCUAAUGACCGA,–,–,0.0331 µM,0.0206 µM
CCGUAAUAUGGAGGAUAUGGAGCCUUAUUGGCUCCAGAAGGUCAUAAAACAUGAGGAUCACCCAUGUCGGCGGUCAAUAGACCG,–,–,0.0557 µM,0.0205 µM
CCGUCGCUUAGCGCUCCUCAUACAUGAGGAUCACCCAUGUACAGAAGGCGGAGGGCCAGGCCCACCGAGGAUAUGUAAGUGUGA,0.073 µM,0.0732 µM,–,–
CCGUUGGGCUAGAAGGCUCCGGGAGAGCCGCGGAGAGGAUAUAGCACAUGAGGAUCACCCAUGUGGUAUGACCUUAUGUAAUCA,0.0337 µM,0.0629 µM,–,–
CCUAAGGACACAGGAUAUAGCGUGAUGGCUGGACUCCAACGGCGAGCGGCGCUAGAAGGGUGACCACAUGAGGAUCACCCAUGU,–,–,0.496 µM,0.195 µM
CCUAAGGAGGUAGGAUAUUGUGUGGUGGCCGGGCUCCCACGGCGAGCGGCACAAGAAGGAUCCCUACAUGAGGAUCACCCAUGU,–,–,0.0255 µM,0.0203 µM
CCUACCAUCACAGGAUAUGCUAUCCUUUGGGUAGCAGAAGGGUGAUAACAUGAGGAUCACCCAUGUGGUAGGCCCGGUGACGGG,–,–,0.768 µM,0.227 µM

Sequence,apparent Kd [1],apparent Kd [2],apparent Kd [3],apparent Kd [4]
CCUAGUGUGCAGAAGGAGAGUUAACUGCCCGUCGAUGGACUGCACAGAGCUCUAGGAUAUGCACAUGAGGAUCACCCAUGUGCU,0.00653 µM,0.00776 µM,–,–
CCUAGUUGGUAAGGAUAUCCUACACUAUUCUGACCCGUGCAGGCUACAUGAGGAUCACCCAUGUGGGAGAAGGUGCGUCAACGU,0.0126 µM,0.0118 µM,–,–
CCUCAGAACAAGAAGGUGGGAGAAGAGUAUAACUAAGGAUAUUGAAAGGGAUGAACAUGAGGAUCACCCAUGUAAGGAAUCGUG,0.0528 µM,0.0409 µM,–,–
CCUCCACAUGAGGAUCACCCAUGUCAGGAUAUCGUGUGUUUUUUUUCGGUCGCGCGUGCGAGAAGGGACGUCUU,0.0221 µM,0.025 µM,–,–
CCUCCACAUGAGGAUCACCCAUGUCAGGAUAUCGUGUGUUUUUUUUCGGUCUUUCGUGCGAGAAGGGACGUCUG,0.0274 µM,0.0299 µM,–,–
CCUCCAUCAUGAGGAUAUGGCACCUUAUUGGUGCCAGAAGGCAUGUCUCUUGACAUGAGGAUCACCCAUGUAAUAAAUUGGAGG,–,–,1.15 µM,0.109 µM
CCUCGACAUGAGGAUCACCCAUGUCAGGAUAUUGUGUAUCGGGUUUUUUACGGAAAGGCGAGAAGGGAUGUGUG,0.0184 µM,0.0169 µM,–,–
CCUCGACAUGAGGAUCACCCAUGUCAGGAUAUUGUGUCUCGGGUUUUUUACCGAUAGGCAAGAAGGGAUGUGUG,0.0234 µM,0.031 µM,–,–
CCUCUACAUGAGGAUCACCCAUGUGAGGAUAUAAGAUUGCGAAUUCCGCACUACGGUCUUAGAAGGCGCGUGGA,0.0164 µM,0.0305 µM,–,–
CCUCUGUGAGGAUAUCUAGAGUAGGCUGACAAUGUCAUUCAGGAGAAGGUACAUGAGGAUCACCCAUGUUCGGC,0.0244 µM,0.0563 µM,–,–
CCUCUGUUAGGAUAUCAAACACUAUCUGCUCCAGAGUUAAGUGAGAAGGGACAUGAGGAUCACCCAUGUAAAAU,0.0269 µM,0.0337 µM,–,–
CCUGAGUCAGGAUAUUGUACCAGCCUGAAGCCAGGCUGACCCAAGAAGGGACAUGAGGAUCACCCAUGUGAAAA,0.027 µM,0.0256 µM,–,–
CCUGCACAUGAGGAUCACCCAUGUUAGGAUAUCUCGCCGCCUAAACGAAUGGUGGCCCAGAGAAGGAACAGGGC,0.0286 µM,0.0413 µM,–,–
CCUGGCUUAGGAUAUACAGGAACCGAGAACCCGGAAGUGAAACAUGAGGAUCACCCAUGUAGAAGGAAGAAAGC,0.0268 µM,0.0231 µM,–,–
CCUGUACAUGAGGAUCACCCAUGUUAGGAUAUUCAGCCCGUCGAGUAUAAGGGUUUAAGAAGAAGGGACGUGGC,0.0155 µM,0.0161 µM,–,–
CCUGUCGUAUGAGGAUAUGGUCAGCUUUGCUGACCAGAAGGCAUGUCAAUAGACAUGAGGAUCACCCAUGUAGUAAAGACAGGA,–,–,0.381 µM,0.0401 µM
CCUGUGUGAGGAUAUGGUGUUGGCCACAAGGAAUAGCUCCUCCAGAAGGCACAUGAGGAUCACCCAUGUCGUGG,0.0176 µM,0.0803 µM,–,–
CCUUCACAUGAGGAUCACCCAUGUCCUAGUCCGUCAGGAUAUAGCCUGCAUCCGCUGUGGCUAGAAGGGACUGCUG,–,–,0.135 µM,0.207 µM
CCUUCUCGUGUCAGGAUAUCCACUCAUCGAAAUUAGGAGAAGGGACAUGAGGAUCACCCAUGUAUACAUGCCAG,0.073 µM,0.102 µM,–,–
CGAAAAUUUCAGAAGGACCGAUUCCACAUGAGGAUCACCCAUGUCGAUGGUAGGAUAUGGAGUUGUGGACAGGGCGGAUGUUCC,–,–,0.0463 µM,0.00839 µM
CGAACUAAGUAGAAGGCAGUCUUAAAAUAGGACUGAGGAUAUACAUGAGGAUCACCCAUGUACUCCUUUAAUAAGUUUGAAAUA,0.00531 µM,0.00538 µM,–,–
CGAAGAAAGUAGAAGGCAGUCUUAAAAUAGGACUGAGGAUAUACAUGAGGAUCACCCAUGUACUCCUUUAAUAUCUUUGAAAUA,0.0055 µM,0.00525 µM,–,–
CGAGAUCUUGAGAAGGCAUAAUAUAUAAUACCACAUGUUUACAUGAGGAUCACCCAUGUUUCCAAUGAGGAUAUCAGGAUUUCG,0.0196 µM,0.0148 µM,–,–
CGAGUGAUAGGAUAUACACCUUUUCAGAACAUGUGGCUGUUACAUGAGGAUCACCCAUGUAGAAGGAUCAAGCG,0.0658 µM,0.0663 µM,–,–
CGAUAAAGCUGAGGAUAUGAGAAUAGAAAGAAAUCAGAAGGCAGACAUGAGGAUCACCCAUGUGAGUUCUCGAGAUUAGAUAUU,0.0252 µM,0.0606 µM,–,–
CGAUAACAUAGUUAUCCGUAACGGACAUGAGGAUCACCCAUGUAGGAUAUGUUACUCAACGGGUAACAGAAGGACAUGAGUCUU,0.0144 µM,0.0417 µM,–,–
CGAUAUUAUAGAGGAUAUGUUUAACAUGAGGAUCACCCAUGUGAGGUGGAAUUAAUGUAUUACUUACAGAAGGCUAUACAAUCG,0.316 µM,0.432 µM,–,–
